Measurements taken from ChEMBL document CHEMBL2163252, “Azapeptide analogues of the growth hormone releasing peptide 6 as cluster of differentiation 36 receptor ligands with reduced affinity for the growth hormone secretagogue receptor 1a” (J Med Chem, 2012).
Starred links: 1 amine or outer side, 2 acyl side, 3 side chain; linkers in the order of their positions; H or OH if unused. Non-standard residues stand in square brackets, D forms with d. Residues, ends and D or L forms follow the SMILES beside them. dTrp(2-Me) = Cc1[nH]c2ccccc2c1C[C@@H](N)C(=O)O; azaTyr = O=C(N(Cc1ccc(O)cc1)N[*:1])[*:2]; azaPhe = O=C(N(Cc1ccccc1)N[*:1])[*:2]; X1 = O=C(N(CCc1ccccc1)N[*:1])[*:2]; azaLeu = CC(C)CN(N[*:1])C(=O)[*:2]; azaPro = O=C(N1CCCN1[*:1])[*:2]; Aib = CC(C)(N)C(=O)O; azaGly = NNC(=O)O

What was measured:
Platelet glycoprotein 4 = Platelet glycoprotein 4 (Rattus norvegicus, UniProt Q07969); experiment: Displacement of photoactivatable [125I]-Tyr-Bpa-Ala-Hexarelin from CD36 in Sprague-Dawley rat cardiac membranes incubated for 60 mins by densitometry; format: cell membranes, Membrane
Chain of Platelet glycoprotein 4 (Q07969 whole entry): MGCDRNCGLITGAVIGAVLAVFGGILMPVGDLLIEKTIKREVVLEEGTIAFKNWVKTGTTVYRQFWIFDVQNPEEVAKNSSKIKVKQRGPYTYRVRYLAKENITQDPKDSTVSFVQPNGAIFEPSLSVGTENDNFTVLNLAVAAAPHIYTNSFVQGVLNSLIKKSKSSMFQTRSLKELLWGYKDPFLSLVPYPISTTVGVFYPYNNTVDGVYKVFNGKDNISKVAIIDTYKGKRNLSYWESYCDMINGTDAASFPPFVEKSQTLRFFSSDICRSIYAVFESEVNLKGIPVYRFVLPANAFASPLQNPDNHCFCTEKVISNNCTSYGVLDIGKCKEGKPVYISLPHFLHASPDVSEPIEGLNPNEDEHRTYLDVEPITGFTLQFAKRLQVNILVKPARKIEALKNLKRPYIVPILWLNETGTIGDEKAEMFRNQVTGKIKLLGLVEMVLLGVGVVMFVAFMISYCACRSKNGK

[1] = biological target: Growth hormone secretagogue receptor type 1 (Homo sapiens, UniProt Q92847); experiment: Displacement of [125I]ghrelin expressed in LLC-PK1 cells incubated for 1 hr by gamma counting method; format: cell-based
Chain of Growth hormone secretagogue receptor type 1 (Q92847 whole entry): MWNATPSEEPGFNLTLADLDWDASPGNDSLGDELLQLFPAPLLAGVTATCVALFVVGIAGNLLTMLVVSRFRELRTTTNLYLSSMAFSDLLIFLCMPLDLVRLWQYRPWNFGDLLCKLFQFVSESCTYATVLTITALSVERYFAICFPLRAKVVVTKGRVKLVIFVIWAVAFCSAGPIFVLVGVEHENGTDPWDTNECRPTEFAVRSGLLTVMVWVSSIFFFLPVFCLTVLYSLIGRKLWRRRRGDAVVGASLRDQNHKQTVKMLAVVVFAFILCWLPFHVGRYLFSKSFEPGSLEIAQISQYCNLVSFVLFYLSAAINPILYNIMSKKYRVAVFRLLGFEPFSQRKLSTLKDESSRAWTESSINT
How it was run: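 Membranes from LLC-PK1 cells transiently transfected with GHS-R1a (CaPO₄; harvested 24 h later; freeze/thaw lysis, 10000g), 10 μg protein/tube. Incubated with ¹²⁵I-ghrelin (40,000 cpm) and competitor 10⁻¹² to 10⁻⁵ M, 1 h at RT, in Tris/MgCl₂/EDTA/bacitracin buffer pH 7.3. Nonspecific binding set with 10⁻⁵ M competitor. Bound separated by filtration on PEI-soaked GF/C filters, gamma counted.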

[2] = Antiangiogenic effect in […] mouse microvascular choroid explants assessed as choroid sprouting at 10^-7 M after 4 days (reference value: 53%); format: functional

Row | IC50 (Platelet glycoprotein 4) [µM] | IC50 [1] [µM] | Structure (SMILES) | Activity [2] [%]
1 | > 10 | > 10 | C[C@H](NC(=O)[C@H](C)NC(=O)N(Cc1ccc(O)cc1)NC(=O)C(N)Cc1cnc[nH]1)C(=O)N[C@H](Cc1ccccc1)C(=O)N[C@@H](CCCCN)C(N)=O (some centres undefined) | –
2 | > 10 | > 10 | NCCCC[C@H](NC(=O)[C@@H](Cc1ccccc1)NC(=O)[C@@H]1CCCN1C(=O)NNC(=O)[C@@H](Cc1c[nH]c2ccccc12)NC(=O)[C@@H](N)Cc1cnc[nH]1)C(N)=O | –
3 | > 10 | 85.6 | CC(C)CN(NC(=O)[C@@H](Cc1c[nH]c2ccccc12)NC(=O)[C@@H](N)Cc1cnc[nH]1)C(=O)N[C@@H](Cc1c[nH]c2ccccc12)C(N)=O | –
4 | 36.9 | > 10 | C[C@H](N)C(=O)NN(Cc1ccc(O)cc1)C(=O)N[C@@H](C)C(=O)N[C@@H](Cc1c[nH]c2ccccc12)C(=O)N[C@H](Cc1ccccc1)C(=O)N[C@@H](CCCCN)C(N)=O (H-A[azaTyr]AW[dF]K-NH2) | –
5 | > 10 | > 10 | C[C@H](NC(=O)N(Cc1ccccc1)NC(=O)[C@@H](N)Cc1cnc[nH]1)C(=O)N[C@@H](Cc1c[nH]c2ccccc12)C(=O)N[C@H](C)C(=O)N[C@@H](CCCCN)C(N)=O (H-H[azaPhe]AW[dA]K-NH2) | –
6 | > 10 | – | C[C@H](NC(=O)[C@@H](Cc1ccccc1)NC(=O)[C@H](Cc1c[nH]c2ccccc12)NC(=O)[C@H](C)NC(=O)N(Cc1ccccc1)NC(=O)[C@@H](N)Cc1cnc[nH]1)C(N)=O (H-H[azaPhe]AW[dF]A-NH2) | –
7 | > 10 | > 10 | C[C@H](NC(=O)[C@@H](Cc1ccccc1)NC(=O)[C@H](Cc1c[nH]c2ccccc12)NC(=O)[C@H](C)NC(=O)N(Cc1ccc(O)cc1)NC(=O)[C@@H](N)Cc1cnc[nH]1)C(N)=O (H-H[azaTyr]AW[dF]A-NH2) | –
8 | > 10 | > 10 | C[C@H](NC(=O)[C@@H](C)NC(=O)[C@@H](N)Cc1cnc[nH]1)C(=O)NN(Cc1ccccc1)C(=O)N[C@H](Cc1ccccc1)C(=O)N[C@@H](CCCCN)C(N)=O (H-H[dA]A[azaPhe][dF]K-NH2) | –
9 | > 10 | > 10 | CC(C)CN(NC(=O)[C@@H](C)NC(=O)[C@@H](N)Cc1cnc[nH]1)C(=O)N[C@@H](Cc1c[nH]c2ccccc12)C(=O)N[C@H](Cc1ccccc1)C(=O)N[C@@H](CCCCN)C(N)=O (H-H[dA][azaLeu]W[dF]K-NH2) | –
10 | > 10 | > 10 | C[C@H](NC(=O)[C@@H](Cc1c[nH]c2ccccc12)NC(=O)[C@@H](N)Cc1cnc[nH]1)C(=O)N[C@@H](Cc1c[nH]c2ccccc12)C(=O)N1CCCN1C(=O)N[C@@H](CCCCN)C(N)=O (H-H[dW]AW[azaPro]K-NH2) | –
11 | > 10 | – | C[C@H](NC(=O)[C@@H](Cc1c[nH]c2ccccc12)NC(=O)[C@@H](N)Cc1cnc[nH]1)C(=O)NN(CCc1ccccc1)C(=O)N[C@H](Cc1ccccc1)C(=O)N[C@@H](CCCCN)C(N)=O (H-H[dW]A[X1][dF]K-NH2) | –
12 | > 10 | > 10 | C[C@H](NC(=O)NNC(=O)[C@@H](Cc1c[nH]c2ccccc12)NC(=O)[C@@H](N)Cc1cnc[nH]1)C(=O)N[C@H](Cc1ccccc1)C(=O)N[C@@H](CCCCN)C(N)=O (H-H[dW][azaGly]A[dF]K-NH2) | –
13 | 9.81 | > 10 | NCCCC[C@H](NC(=O)[C@@H](Cc1ccccc1)NC(=O)[C@H](Cc1c[nH]c2ccccc12)NC(=O)N1CCCN1C(=O)[C@@H](Cc1c[nH]c2ccccc12)NC(=O)[C@@H](N)Cc1cnc[nH]1)C(N)=O (H-H[dW][azaPro]W[dF]K-NH2) | –

Further lines, the compound ahead of its results:

Row | Structure (SMILES) | IC50 (Platelet glycoprotein 4) [µM] | IC50 [1] [µM] | Activity [2] [%]
14 | C[C@H](NC(=O)[C@H](C)NC(=O)N(Cc1ccccc1)NC(=O)C(N)Cc1cnc[nH]1)C(=O)N[C@H](Cc1ccccc1)C(=O)N[C@@H](CCCCN)C(N)=O (some centres undefined) | > 10 | > 10 | –
15 | CC(C)CN(NC(=O)[C@@H](Cc1c[nH]c2ccccc12)NC(=O)[C@H](C)N)C(=O)N[C@@H](Cc1c[nH]c2ccccc12)C(=O)N[C@H](Cc1ccccc1)C(=O)N[C@@H](CCCCN)C(N)=O | 6.66 | – | –
16 | C[C@H](NC(=O)N1CCCN1C(=O)[C@@H](N)Cc1cnc[nH]1)C(=O)N[C@@H](Cc1c[nH]c2ccccc12)C(=O)N[C@H](Cc1ccccc1)C(=O)N[C@@H](CCCCN)C(N)=O | > 10 | > 10 | –
17 | CCC(=O)N[C@H](Cc1c[nH]c2ccccc12)C(=O)NN(CC(C)C)C(=O)N[C@@H](Cc1c[nH]c2ccccc12)C(=O)N[C@H](Cc1ccccc1)C(=O)N[C@@H](CCCCN)C(N)=O | > 10 | 3.86 | –
18 | CC(C)CN(NC(=O)[C@@H](Cc1c[nH]c2ccccc12)NC(=O)[C@@H](C)N)C(=O)N[C@@H](Cc1c[nH]c2ccccc12)C(=O)N[C@H](Cc1ccccc1)C(=O)N[C@@H](CCCCN)C(N)=O | 13.3 | – | –
19 | CC(C)CN(NC(=O)[C@@H](Cc1c[nH]c2ccccc12)NC(=O)CN)C(=O)N[C@@H](Cc1c[nH]c2ccccc12)C(=O)N[C@H](Cc1ccccc1)C(=O)N[C@@H](CCCCN)C(N)=O | 10.5 | 5.41 | –
20 | CC(C)CN(NC(=O)[C@@H](Cc1c[nH]c2ccccc12)NC(=O)[C@@H]1CCCN1)C(=O)N[C@@H](Cc1c[nH]c2ccccc12)C(=O)N[C@H](Cc1ccccc1)C(=O)N[C@@H](CCCCN)C(N)=O | 7.97 | 1.17 | –
21 | CC(C)CN(NC(=O)[C@@H](Cc1c[nH]c2ccccc12)NC(=O)[C@@H](N)Cc1cnc[nH]1)C(=O)N[C@@H](Cc1c[nH]c2ccccc12)C(=O)N[C@H](Cc1ccccc1)C(N)=O | 9.01 | 4.55 | –
22 | C[C@H](NC(=O)N(Cc1ccccc1)NC(=O)C(N)Cc1cnc[nH]1)C(=O)N[C@@H](Cc1c[nH]c2ccccc12)C(=O)N[C@H](Cc1ccccc1)C(=O)N[C@@H](CCCCN)C(N)=O (some centres undefined) | 72.4 | 16.1 | –
23 | C[C@H](NC(=O)N(Cc1cccc2ccccc12)NC(=O)C(N)Cc1cnc[nH]1)C(=O)N[C@@H](Cc1c[nH]c2ccccc12)C(=O)N[C@H](Cc1ccccc1)C(=O)N[C@@H](CCCCN)C(N)=O (some centres undefined) | > 10 | – | –
24 | C[C@H](NC(=O)N(Cc1ccc(O)cc1)NC(=O)[C@@H](N)Cc1cnc[nH]1)C(=O)N[C@@H](Cc1c[nH]c2ccccc12)C(=O)N[C@H](C)C(=O)N[C@@H](CCCCN)C(N)=O (H-H[azaTyr]AW[dA]K-NH2) | > 10 | > 10 | –
25 | C[C@@H](NC(=O)[C@@H](N)Cc1cnc[nH]1)C(=O)NNC(=O)N[C@@H](Cc1c[nH]c2ccccc12)C(=O)N[C@H](Cc1ccccc1)C(=O)N[C@@H](CCCCN)C(N)=O (H-H[dA][azaGly]W[dF]K-NH2) | > 10 | > 10 | –
26 | C[C@H](NC(=O)[C@@H](Cc1c[nH]c2ccccc12)NC(=O)[C@@H](N)Cc1c[nH]cn1)C(=O)N[C@@H](Cc1c[nH]c2ccccc12)C(=O)N[C@H](Cc1ccccc1)C(=O)N[C@@H](CCCCN)C(N)=O (H-H[dW]AW[dF]K-NH2) | 1.82 | – | –
27 | CC(C)CN(NC(=O)[C@H](C)NC(=O)[C@@H](Cc1c[nH]c2ccccc12)NC(=O)[C@@H](N)Cc1cnc[nH]1)C(=O)N[C@H](Cc1ccccc1)C(=O)N[C@@H](CCCCN)C(N)=O (H-H[dW]A[azaLeu][dF]K-NH2) | > 10 | – | –
28 | C[C@H](NC(=O)[C@@H](Cc1c[nH]c2ccccc12)NC(=O)[C@@H](N)Cc1cnc[nH]1)C(=O)NN(Cc1ccccc1)C(=O)N[C@H](C)C(=O)N[C@@H](CCCCN)C(N)=O (H-H[dW]A[azaPhe][dA]K-NH2) | > 10 | > 10 | –
29 | C[C@H](NC(=O)[C@@H](Cc1ccccc1)NC(=O)N(Cc1ccccc1)NC(=O)[C@H](C)NC(=O)[C@@H](Cc1c[nH]c2ccccc12)NC(=O)[C@@H](N)Cc1cnc[nH]1)C(N)=O (H-H[dW]A[azaPhe][dF]A-NH2) | > 10 | > 10 | –
30 | C[C@H](NC(=O)[C@@H](Cc1c[nH]c2ccccc12)NC(=O)[C@@H](N)Cc1cnc[nH]1)C(=O)N1CCCN1C(=O)N[C@H](Cc1ccccc1)C(=O)N[C@@H](CCCCN)C(N)=O (H-H[dW]A[azaPro][dF]K-NH2) | > 10 | > 10 | –
31 | C[C@H](NC(=O)[C@@H](Cc1c[nH]c2ccccc12)NC(=O)[C@@H](N)Cc1cnc[nH]1)C(=O)NN(Cc1ccc(O)cc1)C(=O)N[C@H](Cc1ccccc1)C(=O)N[C@@H](CCCCN)C(N)=O (H-H[dW]A[azaTyr][dF]K-NH2) | – | – | 17
32 | C[C@@H](NC(=O)[C@H](Cc1c[nH]c2ccccc12)NC(=O)NNC(=O)[C@@H](Cc1c[nH]c2ccccc12)NC(=O)[C@@H](N)Cc1cnc[nH]1)C(=O)N[C@@H](CCCCN)C(N)=O (H-H[dW][azaGly]W[dA]K-NH2) | > 10 | > 10 | –
33 | C[C@H](NC(=O)[C@@H](Cc1ccccc1)NC(=O)[C@H](Cc1c[nH]c2ccccc12)NC(=O)NNC(=O)[C@@H](Cc1c[nH]c2ccccc12)NC(=O)[C@@H](N)Cc1cnc[nH]1)C(N)=O (H-H[dW][azaGly]W[dF]A-NH2) | > 10 | – | –
34 | CC(C)CN(NC(=O)[C@@H](Cc1c[nH]c2ccccc12)NC(=O)[C@@H](N)Cc1cnc[nH]1)C(=O)N[C@@H](C)C(=O)N[C@H](Cc1ccccc1)C(=O)N[C@@H](CCCCN)C(N)=O (H-H[dW][azaLeu]A[dF]K-NH2) | 25.9 | > 10 | –
35 | CC(C)CN(NC(=O)[C@@H](Cc1c[nH]c2ccccc12)NC(=O)[C@@H](N)Cc1cnc[nH]1)C(=O)N[C@@H](Cc1c[nH]c2ccccc12)C(=O)N[C@H](C)C(=O)N[C@@H](CCCCN)C(N)=O (H-H[dW][azaLeu]W[dA]K-NH2) | 9.48 | > 10 | –
36 | Cc1[nH]c2ccccc2c1C[C@@H](NC(=O)[C@@H](Cc1c(C)[nH]c2ccccc12)NC(=O)C(C)(C)N)C(N)=O (H-[Aib]-[dTrp(2-Me)]-[dTrp(2-Me)]-NH2) | > 10 | 0.0629 | –
37 | Cc1[nH]c2ccccc2c1C[C@@H](NC(=O)[C@@H](N)Cc1cnc[nH]1)C(=O)N[C@@H](C)C(=O)N[C@@H](Cc1c[nH]c2ccccc12)C(=O)N[C@H](Cc1ccccc1)C(=O)N[C@@H](CCCCN)C(N)=O [EXAMORELIN] (H-H[dTrp(2-Me)]AW[dF]K-NH2) | – | 0.0159 | –
